# Compound activity from PubChem.
# UPR XBP1 act – activators of adaptive XBP1 UPR arm, primary screen, cell-based, CHO-XBP1 luciferase reporter, luminescence, uHTS. hit rate 0.33% among 330,000. activation, % at 20 µM. IRE1-XBP1 UPR activation; percent of tunicamycin response, DMSO as zero;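 active = versus positive control, 20 µM dose yields 30% or more activation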
#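 incubation = overnight seeding at 37 °C, 6 h compound treatment at 37 °C | assay system = CHO-XBP1 cells stably carrying IRE1-XBP1-driven luciferase reporter | input = 1000 cells per well | detection = luciferase luminescence | dosing = single point, 20 µM final compound, 1% DMSO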
# CHOP UPR activ – activators of apoptotic CHOP UPR arm, primary screen, cell-based, CHO-CHOP luciferase reporter, luminescence, uHTS; activation, % at 10 µM; UPR activation; percent of tunicamycin response over DMSO baseline; AID 449763, 2010; hit rate 0.34% among 330,000;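 active = at 10 µM dose, activation of 40% or more, normalized to positive control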
#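 Test system: CHO-CHOP cells, stable luciferase reporter of PERK-eIF2a-CHOP signalling | Quantity: 500 CHO-CHOP cells per well | Buffer or medium: F12 plus 10% serum | Compound dosing: 10 µM single point, 0.5% DMSO | Schedule: 6 h compound treatment, 37 °C | Signal: Luciferase luminescence | Control set: Tunicamycin high control, DMSO low control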
# VLA-4 inh – inhibition in human VLA-4 binding assay, primary screen, VLA-4 allosteric modulator project, MLPCN library, flow cytometry, VLA-4 expressing cells | Integrin alpha-4 (Homo sapiens), P13612 | ligand binding flow cytometry | inhibition, % (about 7 µM as worked out from the volumes in the protocol) | hit rate 0.2% among 330,000 | AID 2557, 2010; in the data active = inhibition above about 50%
# CHOP inhibitor – inhibitors of CHOP promoter induction, primary screen, cell-based, unfolded protein response, luciferase reporter; CHO-K1 CHOP-promoter luciferase, tunicamycin-induced, 15-18 h; inhibition, % at 10 µM; hit rate 3.8% among 220,000;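 active = compounds that reduced the stress-induced luciferase reporter signal by more than about 70% of percent inhibition, limit read from the data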
# Beta2AR agonist – beta2AR agonists driving receptor internalization, primary screen, cell-based, FAP fluorogen, flow cytometry; Beta-2 adrenergic receptor (Homo sapiens), P07550; Am2.2-beta2AR cells; response, % (concentration not given with the values); hit rate 0.43% among 340,000; AID 504454, 2011;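 active = response above a set limit, near 3 SD of response in nonfluorescent compounds, cut at about 42% in these data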
# Target sequence (P07550 whole entry, looked up): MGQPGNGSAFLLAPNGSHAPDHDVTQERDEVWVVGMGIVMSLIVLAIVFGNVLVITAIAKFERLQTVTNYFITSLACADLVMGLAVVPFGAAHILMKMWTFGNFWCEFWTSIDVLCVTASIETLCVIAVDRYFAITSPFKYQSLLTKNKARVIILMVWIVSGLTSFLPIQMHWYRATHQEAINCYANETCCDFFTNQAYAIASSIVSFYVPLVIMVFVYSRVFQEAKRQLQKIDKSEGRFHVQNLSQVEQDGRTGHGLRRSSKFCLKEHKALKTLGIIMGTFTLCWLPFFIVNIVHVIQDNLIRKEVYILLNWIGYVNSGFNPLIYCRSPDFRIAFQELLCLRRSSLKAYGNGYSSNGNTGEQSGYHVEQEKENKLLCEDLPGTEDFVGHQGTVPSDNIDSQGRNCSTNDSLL
# A number is an active result; - = inactive; . = not tested or not shown. The full list was thinned out, with hits kept by preference.
SMILES,UPR XBP1 act,CHOP UPR activ,VLA-4 inh,CHOP inhibitor,Beta2AR agonist
Cc1cc(C(=O)N/N=C/c2cc(Br)cc(Br)c2OC(=O)c2ccccc2)n[nH]1,-,-,-,81.4,.
COc1cc(C(=O)O/N=C2/C=C(C)C(=O)C=C2C)cc(OC)c1OC,-,96,-,-,-
Cc1cccc(NC(=O)NCc2cccnc2)c1C,-,-,-,.,-
COc1ccc(N2C(=O)CC(NNC(=O)c3cccnc3)C2=O)cc1 (stereo unspecified),-,-,-,-,-
COc1ccc2nc(-c3ccc(F)cc3)sc2c1,-,-,-,.,-
CCOC(=O)Cn1c(=NC(=O)c2ccc([N+](=O)[O-])s2)sc2ccccc21,-,-,-,81,-
COc1ccc(NC(=O)Nc2cccc3c2O[C@H](CN(C)C(=O)NC(C)C)[C@@H](C)CN([C@H](C)CO)C3=O)cc1,-,-,-,.,-
CC(=O)Nc1ccc(NC(=O)Cc2ccc(S(=O)(=O)N3CCCCC3)cc2)cc1,-,-,.,.,-
CCn1c(CCCOc2ccc(Cl)cc2Cl)nnc1SCC(=O)Nc1cc(F)ccc1C,-,-,-,84,-
CCOc1cc(/C=C(/C#N)C(=O)Nc2ccc(O)cc2)cc(Br)c1O,-,-,-,-,52
O=c1cc(-c2ccccc2)nc(SCCOc2ccccc2Cl)[nH]1,-,-,-,74.4,-
COc1ccccc1N1CCN(CCCCOc2cccc3ccccc23)CC1,-,-,.,83.7,-
COc1ccc(-c2nn3c(-c4ccccc4)nnc3s2)cc1,-,-,-,-,-
COc1cccc(NS(=O)(=O)c2c(C)cc(C)cc2C)c1,-,-,-,95,-
Cc1ccc(C)c(S(=O)(=O)N2CCN(C(=O)Cn3c(=O)cnc4ccccc43)CC2)c1,-,-,-,.,-
O=C(Nc1cccc(C(F)(F)F)c1)C(Sc1ncnc2ccccc12)c1ccccc1 (stereo unspecified),-,-,-,76,-
Cc1ccc2c(c1)Oc1ccc(NC(=O)CCl)cc1C(=O)N2,-,-,-,107.1,-
COC(=O)c1sccc1NC(=S)N1CC(C)CC(C)C1 (stereo unspecified),.,.,-,93,-
COc1ccc(C(=O)c2ccccc2)c2c(O)ccc(C(=O)c3ccccc3)c12,-,-,-,85.9,-
CCCCN(C(=O)c1ccc(Cl)c([N+](=O)[O-])c1)c1c(N)n(CCC)c(=O)[nH]c1=O,-,-,-,-,-
Cc1ccc(Nc2nc(-c3ccc(S(=O)(=O)N4CCOCC4)cc3)cs2)cc1Cl,-,-,-,88,-
CCc1ccc(C(=O)c2cncc(Br)c2)cc1,-,-,-,74,-
CN1CCN(C(c2ccccn2)c2cc(Cl)c3cccnc3c2O)CC1 (stereo unspecified),-,-,-,-,-
Cc1oc(-c2ccc3c(c2)OCCO3)cc1C(=O)O,-,-,-,72.1,-
COc1ccc2nc(/N=C(\N)NC(=O)N3c4ccccc4Sc4ccccc43)nc(C)c2c1,-,-,-,77,-
SMILES,UPR XBP1 act,CHOP UPR activ,VLA-4 inh,CHOP inhibitor,Beta2AR agonist
CC(=O)Nc1sc(N/N=C\c2cccc(Cl)c2)nc1-c1cccs1,-,-,-,96,-
COc1c(C)cc(Br)cc1C(=O)NC(=S)NCc1ccco1,-,-,-,.,-
CCOc1ccccc1N1CCN(C(=O)C2CSC3(C)CCC(=O)N23)CC1 (stereo unspecified),-,-,-,.,-
CCOc1ccc2cc(C#N)c(SCC(=O)N3CCC(C)CC3)nc2c1,-,-,-,-,-
O=C(Nc1ccc(Cl)c([N+](=O)[O-])c1)C(Sc1ccccc1)c1ccccc1 (stereo unspecified),-,-,-,83.5,-
CCOC(=O)C(=Cc1cc(=O)c(OC)co1)C(=O)OCC,.,.,.,109,-
O=C(CCCN1C(=O)/C(=C/c2ccccc2)SC1=S)Nc1ccccc1O,-,-,-,82.0,-
Cc1ccc(NC(=O)CN2C(=O)NC(C)(C3CC3)C2=O)c([N+](=O)[O-])c1 (stereo unspecified),-,-,-,.,-
CC1CC(C)CN(C(=O)c2ccc3c(c2)N(Cc2ccccc2)CCS3)C1 (stereo unspecified),-,-,-,72.7,-
CC(=O)N1c2ccc3ccccc3c2C2C=CCC2C1c1ccc(Br)cc1 (stereo unspecified),.,.,-,-,.
Cc1ccc(NC(=O)CCCSc2nc3ccccc3[nH]2)cc1,-,-,-,-,-
COc1ccc(CNc2nc(C)c([N+](=O)[O-])c(C)c2C#N)cc1,-,-,-,-,-
CCc1ccc(C(=O)CSc2nc3ccccc3c(=O)[nH]2)cc1,-,-,-,95,-
CC(/C=N/n1c(-c2cc(C)[nH]n2)n[nH]c1=S)=C\c1ccco1,-,-,-,-,-
NC(=O)CC(NC(=O)c1cccc(Br)c1)c1ccc(N2CCC(Br)CC2)c([N+](=O)[O-])c1 (stereo unspecified),-,-,-,.,-
Cc1nn(CC(O)COc2ccc3c(c2)CCC3)c(C)c1Br (stereo unspecified),-,-,-,82.0,-
Cc1cc(C)c2nc(NC(=O)[C@@H](NC(=O)c3cccc(S(=O)(=O)N4CCOCC4)c3)C(C)C)sc2c1,-,-,-,93,-
CCCCc1nc(NCC2CCCO2)c(C#N)c2c1COC(C)(C)C2 (stereo unspecified),-,-,-,86,-
Cc1cc(C)c2c(c1)/C(=N/NS(=O)(=O)c1ccccc1)CCC2,-,-,-,-,-
CCN(CC)CCN1C(=O)C(=O)/C(=C(/O)c2ccc(S(=O)(=O)N3CCOCC3)cc2)C1c1ccc(Cl)cc1 (stereo unspecified),-,-,-,.,-
CCOC(=O)C(=CNc1cc(C)nn1-c1ccc(C)cc1)C(=O)OCC,-,-,-,-,-
COc1cc(NC(=O)NCCN2CCN(c3ccc(Cl)cc3)CC2)ccc1C,-,-,-,84.4,-
O=C(CCN1C(=O)C2CC=CCC2C1=O)Nc1cccc(S(=O)(=O)N2CCCCC2)c1 (stereo unspecified),-,-,-,.,-
OCC[C@H]1C[C@@H](O)[C@H](O)[C@]2(Cc3ccccc3CO2)O1,-,-,-,.,-
FC(F)(F)c1cccc(NC(=S)NNC(=S)Nc2cccc(C(F)(F)F)c2)c1,-,-,-,-,.
SMILES,UPR XBP1 act,CHOP UPR activ,VLA-4 inh,CHOP inhibitor,Beta2AR agonist
CNc1oc(-c2ccc(Cl)cc2)nc1P(=O)(c1ccccc1)c1ccccc1,-,-,-,71,-
COc1cccc(Cn2c(Oc3ccccc3)nc3c2c(=O)n(C)c(=O)n3C)c1,-,-,-,-,-
CC(C)(C)OC(=O)N[C@@H](Cc1ccccc1)c1nnc(SCC(=O)c2ccc(Cl)cc2)o1,-,-,-,85.7,-
O=C(O)c1ccc(OCC(F)(F)F)nc1,-,-,-,-,-
CCOC(=O)CSc1nc2cc(OCC)ccc2cc1C#N,-,-,-,93,-
O=C(Nc1nc2ccccc2s1)C1CCN(S(=O)(=O)c2cc([N+](=O)[O-])ccc2Cl)CC1,-,-,-,83,-
N#Cc1c(N)nc2c(c1-c1ccc3c(c1)OCO3)CCCCCC2,-,-,-,86,-
